Reference: ChEMBL document CHEMBL1671831, “TSPO 18 kDa (PBR) Targeted Photosensitizers for Cancer Imaging (PET) and PDT” (ACS Med Chem Lett, 2011)
Active and inactive are the calls of the source. The rule behind the calls is not given here.

What was measured:
[1] = Drug level in […] cells xenografted BALB/c mouse gut after 24 hrs by microPET analysis; assay type: ADME, cell-based; conditions: in vivo
Procedure, shortened: (§1)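 Balb/c mice bearing EMT6 tumours given the 124I-labelled agent. Uptake in organs and tumour taken by biodistribution 24 h after injection, with microPET coronal emission imaging. Mean with standard deviation.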

Brain = experiment: Drug level in […] cells xenografted BALB/c mouse brain after 24 hrs by microPET analysis; assay type: ADME, cell-based; conditions: in vivo; procedure, shortened: as §1
Liver = experiment: Drug level in […] cells xenografted BALB/c mouse liver after 24 hrs by microPET analysis; assay type: ADME, cell-based; conditions: in vivo; procedure, shortened: as §1
Translocator protein [2] = target: T1, Translocator protein (Homo sapiens, UniProt P30536); experiment: Displacement of [3H]-PK11195 from PBR after 1 hr by scintillation counting
Lung = experiment: Drug level in […] cells xenografted BALB/c mouse lungs after 24 hrs by microPET analysis; assay type: ADME, cell-based; conditions: in vivo; procedure, shortened: as §1
Blood = experiment: Drug level in […] cells xenografted BALB/c mouse blood after 24 hrs by microPET analysis; assay type: ADME, cell-based; conditions: in vivo; procedure, shortened: as §1
Spleen = experiment: Drug level in […] cells xenografted BALB/c mouse spleen after 24 hrs by microPET analysis; assay type: ADME, cell-based; conditions: in vivo; procedure, shortened: as §1
Stomach = experiment: Drug level in […] cells xenografted BALB/c mouse stomach after 24 hrs by microPET analysis; assay type: ADME, cell-based; conditions: in vivo; procedure, shortened: as §1
Heart = experiment: Drug level in […] cells xenografted BALB/c mouse heart after 24 hrs by microPET analysis; assay type: ADME, cell-based; conditions: in vivo; procedure, shortened: as §1
Muscle tissue = experiment: Drug level in […] cells xenografted BALB/c mouse muscle after 24 hrs by microPET analysis; assay type: ADME, cell-based; conditions: in vivo; procedure, shortened: as §1
Kidney = experiment: Drug level in […] cells xenografted BALB/c mouse kidney after 24 hrs by microPET analysis; assay type: ADME, cell-based; conditions: in vivo; procedure, shortened: as §1
MDA-MB-231 [3] = experiment: Drug level in human MDA-MB-231 cells xenografted in SCID mouse after 48 to 96 hrs by microPET analysis; assay type: functional, cell-based; conditions: tested as the 124I-labelled form
Procedure, shortened: (§2)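 Scid mice bearing MDA-231 tumours given the 124I-labelled conjugate at 50 μCi (about 40 ng) per mouse. MicroPET coronal emission imaging at 24, 48, 72 and 96 h after injection, plus biodistribution with three mice per group. Mean with standard deviation.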

MDA-MB-231 [4] = experiment: Drug level in human MDA-MB-231 cells xenografted in SCID mouse after 24 hrs by microPET analysis; assay type: functional, cell-based; procedure, shortened: as §2
MDA-MB-231 [5] = experiment: Antitumor activity against human MDA-MB-231 cells xenografted in SCID mouse assessed as tumor free mouse at 5 umol/kg measured on day 60; assay type: functional
MDA-MB-231 [6] = experiment: Cellular uptake in human MDA-MB-231 cells at 0.1 uM by fluorescence spectroscopy; assay type: ADME, cell-based; conditions: mda-mb-231, 0.1 µM
Procedure, shortened: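 MDA-MB-231 cells. Uptake measured by fluorescence spectroscopy with excitation at 412 nm and emission scanned from 550 to 750 nm (maximum at 678 nm). Conjugate uptake compared with and without the TSPO ligand PK 11195 analogue.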

Translocator protein [7] = target: T1, Translocator protein; experiment: Binding affinity to PBR
[8] = Drug level in human U87 cells xenografted in BALB/c mouse after 24 hrs […]; assay type: ADME, cell-based, U-87MG ATCC; conditions: in vivo, in the assay text read “nude mouse” for “BALB/c mouse”
Procedure, shortened: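 Nude mice bearing U87 tumours given the 124I-labelled agent. Tumour and organ uptake taken by biodistribution 24 h after injection. Mean with standard deviation.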

T1 sequence (P30536 whole entry): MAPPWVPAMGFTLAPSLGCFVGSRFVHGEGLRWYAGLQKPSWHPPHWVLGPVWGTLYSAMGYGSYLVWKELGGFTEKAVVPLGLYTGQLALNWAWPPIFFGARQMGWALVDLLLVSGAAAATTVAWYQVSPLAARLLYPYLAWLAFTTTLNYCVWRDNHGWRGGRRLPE

Question: For `CCC(C)N(C)C(=O)c1cc2ccccc2c(-c2ccccc2I)n1` (stereo unspecified), which Drug uptake [1] is on record?
Answer: Not Active

Question: And the Drug uptake (Brain)?
Answer: Not Active

Question: What about the Drug uptake (Liver) of the same compound?
Answer: Not Active

Question: What about the IC50 (Translocator protein [2]) of the same compound?
Answer: 620 nM

Question: What about the Drug uptake (Lung) of the same compound?
Answer: Not Active

Question: What about the Drug uptake (Blood) of the same compound?
Answer: Not Active

Question: What about the Drug uptake (Spleen) of the same compound?
Answer: Not Active

Question: What about the Drug uptake (Stomach) of the same compound?
Answer: Not Active

Question: What about the Drug uptake (Heart) of the same compound?
Answer: Not Active

Question: What about the Drug uptake (Muscle tissue) of the same compound?
Answer: Not Active

Question: What about the Drug uptake (Kidney) of the same compound?
Answer: Not Active

Question: For `C=Cc1c(C)c2cc3nc(c4c5[nH]c(cc6nc(cc1[nH]2)C(C)=C6CC)c(C)c5C(=O)C4)[C@@H](CCC(=O)NCCN)[C@@H]3C`, which IC50 (Translocator protein [2]) is on record?
Answer: 5600 nM

Question: With `C=Cc1c(C)c2cc3nc(c4c5[nH]c(cc6nc(cc1[nH]2)C(C)=C6CC)c(C)c5C(=O)C4)[C@@H](CCC(=O)NCCNC(=O)c1cc2ccccc2c(-c2ccccc2I)n1)[C@@H]3C` as the compound, how does the IC50 (Translocator protein [2]) read?
Answer: 2200 nM

Question: What does the source list for `CCCCCCOC(C)c1c(C)c2cc3nc(c4c5[nH]c(cc6nc(cc1[nH]2)C(C)=C6CC)c(C)c5C(=O)C4)[C@@H](CCC(=O)NCCCCCCNC(=O)c1cc2ccccc2c(-c2ccccc2I)n1)[C@@H]3C` (stereo partly specified)?
Answer: Drug uptake (MDA-MB-231 [3]): Active; Drug uptake (MDA-MB-231 [4]): Active

Question: With `C=Cc1c(C)c2cc3nc(c4c5[nH]c(cc6nc(cc1[nH]2)C(C)=C6CC)c(C)c5C(=O)C4)[C@@H](CCC(=O)NCCCCCCN)[C@@H]3C` as the compound, how does the Activity (MDA-MB-231 [5]) read?
Answer: 0%

Question: And the IC50 (Translocator protein [2])?
Answer: 25000 nM

Question: And the Drug uptake (MDA-MB-231 [6])?
Answer: Active

Question: Which results are given for `C=Cc1c(C)c2cc3nc(c4c5[nH]c(cc6nc(cc1[nH]2)C(C)=C6CC)c(C)c5C(=O)C4)[C@@H](CCC(=O)NCCCCCCNC(=O)c1cc2ccccc2c(-c2ccccc2I)n1)[C@@H]3C`?
Answer: Activity (MDA-MB-231 [5]): 20%; IC50 (Translocator protein [2]): 310 nM; Drug uptake (MDA-MB-231 [4]): Active; Kd (Translocator protein [7]): 40 nM; Drug uptake (MDA-MB-231 [6]): Active

Question: Which IC50 (Translocator protein [2]) does the source give for `C=Cc1c(C)c2cc3nc(c4c5[nH]c(cc6nc(cc1[nH]2)C(C)=C6CC)c(C)c5C(=O)C4)[C@@H](CCC(=O)N(C)CCCCCCN(C)C(=O)c1cc2ccccc2c(-c2ccccc2I)n1)[C@@H]3C` here?
Answer: 210 nM

Question: For `C=Cc1c(C)c2cc3nc(c4c5[nH]c(cc6nc(cc1[nH]2)C(C)=C6CC)c(C)c5C(=O)C4)[C@@H](CCC(=O)N(C)CCN(C)C(=O)c1cc2ccccc2c(-c2ccccc2I)n1)[C@@H]3C`, which IC50 (Translocator protein [2]) is on record?
Answer: 1000 nM

Question: With `CCC(C)N(C)C(=O)c1cc2ccccc2c(-c2ccccc2[124I])n1` (stereo unspecified) as the compound, how does the Drug uptake [8] read?
Answer: Not Active
